SMARCA2 activ: activators of SMARCA2 function | MG213 cells, MMTV-luciferase reporter, dexamethasone, overnight | activation, % at 9.1 µM | 1% of 370,000 active; in the data active = activation above about 7.8%;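 also: 0% = vehicle wells and 100% = reference activator wells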
ARFGAP1 inh: inhibitors of rat ARFGAP1; Q62848; Arfgap1-stimulated ARF1 GTP hydrolysis, GDP FP detection; inhibition, % at 16.5 µM; 0.26% of 360,000 active;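 active = inhibition above a per-plate limit, mean inhibition of low control wells plus 3 SD, cut at about 25% in these data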;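 also: 0% = DMSO wells with enzyme and 100% = wells lacking Arfgap1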
Target sequence (Q62848 1-136 limits assumed): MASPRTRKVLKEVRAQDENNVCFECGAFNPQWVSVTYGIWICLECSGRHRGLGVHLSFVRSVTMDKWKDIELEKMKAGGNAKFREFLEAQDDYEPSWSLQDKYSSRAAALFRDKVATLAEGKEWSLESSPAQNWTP
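System: truncated rat Arfgap1 GAP domain / Benchmarks: high control wells lacking Arfgap1, low control full reaction with DMSO / Times: compound-enzyme preincubation 20 min, reaction 120 min, detection 60 min, 25 °C / Repeats: one replicate per compound / Also added: human ARF1(Δ1-17)-GTP substrate / Measured by: Tracer-displacement fluorescence polarization with EDTA stop, 620/688 nm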
esBAF inh: SWI/SNF esBAF complex inhibition; AID 602393; mouse ES cells, Bmi1-luciferase knock-in reporter, 24 h; 100% = twice the neutral-well signal; 2% of 350,000 active; reporter increase, % at 12.5 µM; in the data active = activation above about 40%;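 also: 0% = median of the plate's neutral control wells and 100% = double that signal; a rise in the Bmi1 reporter signal indicates esBAF inhibition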
ASAP1 GAP inh: blocks human ASAP1-stimulated Arf1 GTP hydrolysis; Q9ULH1; GDP FP detection; inhibition, % at 16.5 µM; 0.19% of 360,000 active; AID 624377; in the data active = inhibition above about 25%;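 also: 0% = vehicle with enzyme and substrate and 100% = no enzyme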
Target sequence (Q9ULH1 325-724 limits assumed): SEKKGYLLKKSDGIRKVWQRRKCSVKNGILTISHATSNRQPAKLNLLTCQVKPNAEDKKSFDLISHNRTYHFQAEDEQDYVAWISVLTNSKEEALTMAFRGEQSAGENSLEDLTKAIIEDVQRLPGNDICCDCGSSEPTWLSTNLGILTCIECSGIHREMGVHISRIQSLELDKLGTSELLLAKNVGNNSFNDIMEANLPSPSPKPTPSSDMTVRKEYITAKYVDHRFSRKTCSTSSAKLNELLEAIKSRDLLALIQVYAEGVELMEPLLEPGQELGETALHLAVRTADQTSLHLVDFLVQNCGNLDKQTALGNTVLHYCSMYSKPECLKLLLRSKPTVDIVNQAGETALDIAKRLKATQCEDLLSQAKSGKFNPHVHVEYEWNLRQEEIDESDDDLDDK
The depositor's hits bear a star; nt = no result shown. An excerpt weighted towards active compounds, which were near 2.6% of everything screened.

SMILES | SMARCA2 activ | ARFGAP1 inh | esBAF inh | ASAP1 GAP inh
COc1ccc(-c2nnc(SCC(=O)N3CCCCC3)o2)cc1 | 3 | -1 | 38 | 6
COC(=O)NNC(=O)c1ccc(Cl)cc1Cl | -5 | 4 | nt | -8
O=C(CSc1nnc(Nc2ccccc2F)s1)Nc1cccc(S(=O)(=O)N2CCCCC2)c1 | -2 | 4 | 43* | 3
O=C(N=Nc1c(O)[nH]c2ccc(Br)cc12)c1ccco1 | 0 | -2 | 60* | 6
O=C(Nc1nc(-c2ccccn2)cs1)C1COc2ccccc2O1 (configuration not stated) | -2 | 3 | 9 | 4
CC(C)C(=O)Nc1ccc2c(c1)C(=O)N(C)[C@@H]1CC[C@@H](CC(=O)NCC3CC3)O[C@@H]1CO2 | nt | nt | -2 | nt
CC1CCN(C(=O)Cn2nnc(-c3cccs3)n2)CC1 | 1 | 4 | 48* | 2
Cc1ccc(Nc2ncnc3c2oc2ccccc23)cc1 | 2 | 2 | 47* | 5
O=C(/C=C/c1ccccc1)Nc1cccc(C(=O)N2CCCC2)c1 | -2 | -14 | 21 | 7
CCOC(=O)c1ccc2nc(C)c(CC)c(Cl)c2c1 | -2 | -11 | 26 | -5
CCOC(=O)c1cccc(N/C=C/C(=O)c2ccc(OC)c(OC)c2)c1 | 2 | -3 | 53* | 2
C[C@H](CO)N1C[C@H](C)[C@H](CN(C)S(=O)(=O)c2cccs2)Oc2ncc(-c3ccccc3)cc2C1=O | nt | nt | 4 | nt
CC(=O)Nc1ccc(C=NNc2ccc([N+](=O)[O-])cn2)cc1 | 7 | 21 | 89* | 6
COc1cccc(OCc2cc(C(=O)N(C)CCC3CCCCO3)no2)c1 (configuration not stated) | 2 | -8 | 35 | 8
FC(F)(F)c1ccccc1Cc1c(-c2cccc(Cl)c2)nc2ccc(Cl)cn12 | 6 | -15 | 56* | 2
C[C@@H]1CN([C@H](C)CO)C(=O)Cc2cc(NC(=O)Cc3ccccc3)ccc2O[C@H]1CN(C)S(=O)(=O)c1cn(C)cn1 | nt | nt | 4 | nt
CN(C[C@@H]1N[C@H](CO)[C@@H]1c1ccc(C2=CCCCC2)cc1)S(C)(=O)=O | nt | nt | -22 | nt
Brc1ccccc1-c1nnc(COc2cccc3cccnc23)o1 | 3 | -9 | nt | -4
CN1CCN(C(=O)C[C@@H]2C[C@@H]3c4cc(NC(=O)Nc5ccc(F)cc5)ccc4O[C@@H]3[C@H](CO)O2)CC1 | nt | nt | -2 | nt
O=C(Cn1cnc2ccccc2c1=O)Nc1ccc2c(c1)OCO2 | 3 | 12 | 57* | -9
Cc1ccc(OCCN(C)C(=O)c2cc(COc3ccc(F)cc3F)on2)cc1 | 0 | 3 | 9 | -10
O=C(O)c1ccc(N/N=C/c2cccc(C(F)(F)F)c2)cc1 | -1 | -2 | 92* | -2
O=C(Nc1cccc(Cl)c1)Nc1ccc2nccnc2c1 | 6 | 19 | 97* | 1
Nc1ccccc1NC1=CC(=O)CC(c2ccco2)C1 (configuration not stated) | 7.9* | -9 | 14 | -4
CC(=O)c1cccc(OCc2cc(C(=O)N3C[C@@H](C)O[C@@H](C)C3)no2)c1 | 4 | -10 | 65* | 5
SMILES | SMARCA2 activ | ARFGAP1 inh | esBAF inh | ASAP1 GAP inh
C[C@H](O)C#Cc1cnc2c(c1)C(=O)N([C@H](C)CO)C[C@H](C)[C@H](CN(C)Cc1cccc(F)c1)O2 | nt | nt | 3 | nt
Fc1ccc(CNc2ccn3nc(-c4ccccc4)cc3n2)cc1 | -1 | 4 | 64* | 4
Cc1ccc(NC(=O)c2cc(N(C)C)ccc2[P+](=O)O)cc1 | 5 | 5 | 45* | 10
CN(C)CCCN(C(=O)/C=C/c1cccs1)c1nc2ccc(F)cc2s1 | 3 | 2 | -4 | -2
CC1CCN(C(=O)COC(=O)c2cccs2)CC1 | 2 | 5 | 65* | 3
CCC(=O)Nc1ccc2c(c1)C(=O)N(C)C[C@@H](OC)[C@@H](C)CN(C(=O)c1cccnc1)[C@H](C)CO2 | nt | nt | -1 | nt
CCCNC(=O)Nc1ccc2c(c1)OC[C@@H](C)N(CCC)C[C@H](C)[C@H](OC)CN(C)C2=O | nt | nt | 2 | nt
N#C/C(=C/c1ccc(N2CCOCC2)o1)c1ccc(Br)cc1 | 3 | -3 | nt | 14
C[C@H]1CN([C@@H](C)CO)C(=O)Cc2cc(NS(=O)(=O)c3ccccc3)ccc2O[C@H]1CN(C)S(=O)(=O)c1ccc(Cl)cc1 | nt | nt | 1 | nt
COc1cc(OC)cc(-c2ncc3ccccn23)c1 | 1 | 15 | -5 | -12
Cc1ccc(NC(=S)NC(=O)C2CCCCC2)c(Br)c1 | 1 | 0 | 63* | 0
CC(C)NC(=O)Nc1ccc2c(c1)C(=O)N([C@H](C)CO)C[C@@H](C)[C@H](CN(C)S(=O)(=O)c1cccs1)OCCCC[C@@H](C)O2 | nt | nt | -3 | nt
O=C(NNc1cccc(Cl)n1)c1ccc(Cl)cc1Cl | 2 | -8 | 52* | -4
Cc1csc(=O)n1CC(=O)OCc1cccc2ccccc12 | 4 | -2 | 58* | 1
Cc1noc(C)c1NC(=O)N(C)C[C@@H]1Oc2c(NC(=O)Nc3ccccc3)cccc2C(=O)N([C@@H](C)CO)C[C@@H]1C | nt | nt | -4 | nt
O=C(NC1CCCC1)c1n[nH]c2ccccc12 | 2 | -3 | 53* | 10
COCCNC(=O)C(=O)Nc1cccc(Br)c1 | 4 | 8 | 57* | 4
COc1ccc(OCc2cc(C(=O)N3CCCCCCC3)no2)c(Cl)c1 | 1 | 7 | nt | -19
COC(=O)c1c(NC(=O)CN2CCOCC2)sc2c1CCC(C)C2 (configuration not stated) | 1 | 0 | 62* | 3
COc1ccc2nc(NC(=O)c3ccccc3[N+](=O)[O-])sc2c1 | 0 | -1 | 50* | 2
O=C(NCc1ccccc1)c1cc(-c2ccco2)on1 | 2 | 2 | 42* | -9
C[C@@H]1CCCCO[C@H](CN(C)S(C)(=O)=O)[C@H](C)CN([C@@H](C)CO)C(=O)c2cc(NC(=O)CCC(F)(F)F)ccc2O1 | nt | nt | -2 | nt
COc1ccc(S(=O)(=O)Nc2ccc3c(c2)CC(=O)N([C@H](C)CO)C[C@H](C)[C@@H](CN(C)CC2CC2)O3)cc1 | nt | nt | 3 | nt
CCOc1ccc(NC(=O)Nc2cccc(C)n2)cc1 | 3 | 4 | 57* | 3
O=c1[nH]cnc2c1nnn2C1OC(CO)C(O)C1O (configuration not stated) | 5 | -6 | 71* | -5
Cn1c(CN2CCOCC2)nnc1SCc1ccccc1 | -3 | 4 | -5 | -22
COCC(=O)N1C[C@@H](C)[C@H](OC)CN(C)C(=O)c2cc(NC(=O)c3cc(C)on3)ccc2OC[C@H]1C | nt | nt | 5 | nt
O=C(Nc1ccc2oc(-c3ccccc3F)nc2c1)c1ccccc1F | 2 | -13 | 85* | 5
Cc1ccc2nc3ccc(N4CCCCCCC4)nn3c(=O)c2c1 | 4 | -4 | 60* | 11

Compound activity from PubChem BioAssay.
